≈ marks a conversion by molar mass, not a printed value.
What was measured:
Klebsiella pneumoniae [1] = assay: Antimicrobial activity against Klebsiella pneumoniae ATCC 27736 after 24 hrs by microbroth dilution method; format: functional; settings: ATCC 27736, 24 h
Method in brief: (§1)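 Broth microdilution per NCCLS guidelines. Bacteria in Mueller-Hinton broth; fungi in MOPS-buffered RPMI 1640. Test compounds at 50-0.36 µg/mL, standard drugs over 32-0.0018 µg/mL. Inoculum 1-5 × 10^3 cells/mL, 35 °C in a moist chamber. A492 read at 24 h for bacteria, 48 h for C. albicans, 72 h for A. fumigatus, C. neoformans and S. schenckii, 96 h for T. mentagrophytes. MIC taken as 90% growth inhibition relative to growth control.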

[2] = system: Trichophyton mentagrophytes; assay: Antimicrobial activity against Trichophyton mentagrophytes after 96 hrs by microbroth dilution method; format: functional; method in brief: as §1
Candida albicans = assay: Antimicrobial activity against Candida albicans after 48 hrs by microbroth dilution method; format: functional; method in brief: as §1
[3] = system: Trichophyton mentagrophytes; assay: Ratio of miconazole MIC to compound MIC for Trichophyton mentagrophytes after 96 hrs by microbroth dilution method; format: functional
L929 [4] = assay: Cytotoxicity against mouse L929 cells assessed as change in morphology at 50 ug/ml after 24 hrs using Giemsa staining by phase contrast microscopy; format: cell-based; settings: l929, 24 h
Method in brief: (§2)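 Mouse fibroblast L929 cells grown in DMEM with 10% FBS and antibiotic/antimycotic at 37 °C, 5% CO2. Medium switched to serum-free DMEM at 90% confluency, then compounds added (DMSO stocks) for 24 h. Cells fixed, stained with Giemsa for 30 min at 37 °C, washed with PBS, air dried and examined by phase-contrast microscopy.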

Pseudomonas aeruginosa = assay: Antimicrobial activity against Pseudomonas aeruginosa ATCC BAA-427 after 24 hrs by microbroth dilution method; format: functional; settings: ATCC BAA-427, 24 h; method in brief: as §1
Aspergillus fumigatus [5] = assay: Antimicrobial activity against Aspergillus fumigatus after 72 hrs by microbroth dilution method; format: functional; method in brief: as §1
Escherichia coli = assay: Antimicrobial activity against Escherichia coli ATCC 9637 after 24 hrs by microbroth dilution method; format: functional; settings: ATCC 9637, 24 h; method in brief: as §1
Staphylococcus aureus [6] = assay: Antimicrobial activity against vancomycin-resistant Staphylococcus aureus after 24 hrs by microbroth dilution method; format: functional
Method in brief: (§3)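 Microbroth dilution in Mueller Hinton broth, following NCCLS guidelines. Test compounds were run at 50-0.36 µg/mL against an initial inoculum of 1-5 × 10^3 cells/mL. Plates were incubated in a moist chamber at 35 °C, and absorbance at 492 nm was read after 24 h. MIC was taken as 90% growth inhibition relative to the growth control.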

[7] = system: Trichophyton mentagrophytes; assay: Ratio of fluconazole MIC to compound MIC for Trichophyton mentagrophytes after 96 hrs by microbroth dilution method; format: functional
L929 [8] = assay: Cytotoxicity against mouse L929 cells assessed as change in morphology at MIC after 24 hrs using Giemsa staining by phase contrast microscopy; format: cell-based; settings: l929, 24 h; method in brief: as §2
Sporothrix schenckii = assay: Antimicrobial activity against Sporothrix schenckii after 72 hrs by microbroth dilution method; format: functional; method in brief: as §1
L929 [9] = assay: Cytotoxicity against mouse L929 cells assessed as reduction in cell viability after 24 hrs by MTT assay; format: cell-based; settings: l929, 24 h
Method in brief: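 L929 fibroblasts in DMEM with 10% FBS at 37 °C, 5% CO2. Seeded at 1×10^3 cells per well, switched to serum-free DMEM at 90% confluency. Compounds from 1 mg/mL DMSO stocks tested at nine twofold dilutions for 24 h. MTT readout: viability = (A570−A630) sample / (A570−A630) control × 100.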

Cryptococcus neoformans = assay: Antimicrobial activity against Cryptococcus neoformans after 72 hrs by microbroth dilution method; format: functional; method in brief: as §1
Staphylococcus aureus [10] = assay: Antimicrobial activity against methicillin-resistant Staphylococcus aureus after 24 hrs by microbroth dilution method; format: functional; method in brief: as §3
Staphylococcus aureus [11] = assay: Antimicrobial activity against Staphylococcus aureus ATCC 25923 after 24 hrs by microbroth dilution method; format: functional; settings: ATCC 25923, 24 h; method in brief: as §1
Klebsiella pneumoniae [12] = assay: Ratio of methicillin MIC to compound MIC for Klebsiella pneumoniae ATCC 27736 after 24 hrs by microbroth dilution method; format: functional
Aspergillus fumigatus [13] = assay: Ratio of miconazole MIC to compound MIC for Aspergillus fumigatus after 72 hrs by microbroth dilution method; format: functional
Aspergillus fumigatus [14] = assay: Ratio of clotrimazole MIC to compound MIC for Aspergillus fumigatus after 72 hrs by microbroth dilution method; format: functional
Klebsiella pneumoniae [15] = assay: Ratio of vancomycin MIC to compound MIC for Klebsiella pneumoniae ATCC 27736 after 24 hrs by microbroth dilution method; format: functional
Klebsiella pneumoniae [16] = assay: Ratio of gentamycin MIC to compound MIC for Klebsiella pneumoniae ATCC 27736 after 24 hrs by microbroth dilution method; format: functional
Klebsiella pneumoniae [17] = assay: Ratio of ampicillin MIC to compound MIC for Klebsiella pneumoniae ATCC 27736 after 24 hrs by microbroth dilution method; format: functional

`CCCCO[C@@H]1C=CC(=O)[C@@H](Cn2cc(CCCCl)nn2)O1` gave an MIC (Klebsiella pneumoniae [1]) of over 50 µg/mL, an MIC [2] of 0.39 µg/mL (≈ 1.19 µM) and an MIC (Candida albicans) of 25 µg/mL (≈ 76.3 µM). For the same compound, the Ratio [3] was 2, the Activity (L929 [4]) was “Toxic” and the MIC (Pseudomonas aeruginosa) was over 50 µg/mL. For the same compound, the MIC (Aspergillus fumigatus [5]) was over 50 µg/mL, the MIC (Escherichia coli) was over 50 µg/mL and the MIC (Staphylococcus aureus [6]) was over 50 µg/mL. For the same compound, the Ratio [7] was 40, the Activity (L929 [8]) was “Non-toxic” and the MIC (Sporothrix schenckii) was 3.12 µg/mL (≈ 9.52 µM). The Activity (L929 [9]) was “Dose-dependent effect”, the MIC (Cryptococcus neoformans) was 50 µg/mL (≈ 153 µM) and the MIC (Staphylococcus aureus [10]) was over 50 µg/mL. It also gave an MIC (Staphylococcus aureus [11]) of 12.5 µg/mL (≈ 38.1 µM).

`CC(C)CCO[C@@H]1C=CC(=O)[C@@H](Cn2cc(COCC34CC5CC(CC(C5)C3)C4)nn2)O1` showed an MIC (Klebsiella pneumoniae [1]) of 0.78 µg/mL (≈ 1.76 µM), an MIC [2] of 1.56 µg/mL (≈ 3.52 µM) and a Ratio (Klebsiella pneumoniae [12]) of 8. For the same compound, the Ratio (Aspergillus fumigatus [13]) was 8, the MIC (Candida albicans) was over 50 µg/mL and the Ratio (Aspergillus fumigatus [14]) was 5. The Ratio (Klebsiella pneumoniae [15]) was 16, the Activity (L929 [4]) was “Toxic” and the Ratio (Klebsiella pneumoniae [16]) was 2. The MIC (Pseudomonas aeruginosa) was 50 µg/mL (≈ 113 µM), the MIC (Aspergillus fumigatus [5]) was 1.56 µg/mL (≈ 3.52 µM) and the MIC (Escherichia coli) was 50 µg/mL (≈ 113 µM). The MIC (Staphylococcus aureus [6]) was 3.12 µg/mL (≈ 7.03 µM), the Ratio (Klebsiella pneumoniae [17]) was 16 and the Activity (L929 [8]) was “Non-toxic”. For the same compound, the MIC (Sporothrix schenckii) was 50 µg/mL (≈ 113 µM), the Activity (L929 [9]) was “Dose-dependent effect” and the MIC (Cryptococcus neoformans) was 50 µg/mL (≈ 113 µM). For the same compound, the MIC (Staphylococcus aureus [10]) was 3.12 µg/mL (≈ 7.03 µM) and the MIC (Staphylococcus aureus [11]) was 1.56 µg/mL (≈ 3.52 µM).
